Most compounds without a hit are left out; they make up all but 3.2% or so of the library.
SMARCA2 act – SMARCA2 (BRM) function activators, primary screen, cell-based, luminescence, high throughput; MG213 cells, MMTV-luciferase reporter, dexamethasone, overnight; activation, % at 9.1 µM; 370,000 compounds, 1% hits; in the data active = activation above about 7.8%;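 also: 0% = vehicle wells and 100% = reference activator wells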
DAX1 inh-1 – DAX1 (NR0B1) inhibitors, primary screen, cell-based, HEK293, Gal4-DAX1, luciferase luminescence | HEK293 Gal4-DAX1 luciferase reporter | 340,000 compounds, 0.99% hits | Nuclear receptor subfamily 0 group B member 1 (Homo sapiens), P51843 | inhibition, % at 6.75 µM;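 active = inhibition above the mean over all tested compounds plus 3 SD, cut at about 4.2% in these data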;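 also: 0% = DAX1-transfected cells with DMSO and 100% = empty-vector control cells with DMSO; inhibition shows as a rise in luminescence from relieved DAX1 repression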
Target sequence (P51843 207-470 limits assumed): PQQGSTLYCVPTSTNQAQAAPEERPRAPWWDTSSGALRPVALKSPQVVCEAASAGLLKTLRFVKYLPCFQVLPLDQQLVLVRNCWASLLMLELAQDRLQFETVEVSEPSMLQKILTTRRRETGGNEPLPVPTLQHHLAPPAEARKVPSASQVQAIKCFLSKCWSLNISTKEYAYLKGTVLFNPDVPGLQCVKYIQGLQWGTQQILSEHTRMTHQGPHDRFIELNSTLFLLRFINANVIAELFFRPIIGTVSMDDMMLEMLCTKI
NR2E3 ag-1 – inhibitors of NR2E3-RetCOR corepressor binding, primary screen, NR2E3 agonist project, biochemical, TR-FRET, GST-NR2E3, biotin-RetCOR | 1536-well | AID 2300, 2010 | Photoreceptor-specific nuclear receptor (Homo sapiens), Q9Y5X4 | inhibition of corepressor binding, % at 4.78 µM | 320,000 compounds, 0.12% hits;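 active = percent inhibition above the cutoff of mean plus 3 SD of all tested compounds, set per screening campaign, cut at about 20% in these data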;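 also: 0% = DMSO wells and 100% = biotin wells as full block of FRET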
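Material: NR2E3–RetCOR corepressor complex / Incubation: Compound–protein incubation for 5 h at 4 °C / Dosing: compound at 4.8 µM, single dose / Detection: time-resolved FRET / Benchmarks: high control biotin, low control 0.6% DMSO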
NR2E3 ag-2 – NR2E3 agonists in two-hybrid cells, primary screen, cell-based, luminescence, CHO-S, Gal4-NCOR/VP16-NR2E3. inhibition of corepressor binding, % at 3.98 µM. luciferase. 360,000 compounds, 0.35% hits. Photoreceptor-specific nuclear receptor (Homo sapiens), Q9Y5X4;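 active = inhibition above the mean of all tested compounds plus 3 SD, cut at about 70% in these data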;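 also: 0% = DMSO with NR2E3 transfected cells and 100% = cells lacking NR2E3 construct; higher means lower luciferase signal from less NR2E3 corepressor binding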
GASC-1 inh – inhibitors of GASC-1 histone demethylase, primary screen, biochemical, fluorescence, DELFIA europium; 330,000 compounds, 0.069% hits; Lysine-specific demethylase 4C (Homo sapiens), Q9H3R0; inhibition, % at 2.35 µM; AID 2099, 2009; GST-JMJD2C(1-420) H3K9me3 demethylation;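 active = more than half of a compound's replicate wells show inhibition beyond 50%, single wells judged on their own value; inconclusive = some, but no more than half, of replicates pass 50% inhibition; inactive = no replicate passes 50% inhibition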;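 also: signal counts dimethyl H3K9 product captured on neutravidin plate; 0% = median of DMSO wells and 100% = 0.3 times that DMSO median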
Target sequence (Q9H3R0 1-420 limits assumed): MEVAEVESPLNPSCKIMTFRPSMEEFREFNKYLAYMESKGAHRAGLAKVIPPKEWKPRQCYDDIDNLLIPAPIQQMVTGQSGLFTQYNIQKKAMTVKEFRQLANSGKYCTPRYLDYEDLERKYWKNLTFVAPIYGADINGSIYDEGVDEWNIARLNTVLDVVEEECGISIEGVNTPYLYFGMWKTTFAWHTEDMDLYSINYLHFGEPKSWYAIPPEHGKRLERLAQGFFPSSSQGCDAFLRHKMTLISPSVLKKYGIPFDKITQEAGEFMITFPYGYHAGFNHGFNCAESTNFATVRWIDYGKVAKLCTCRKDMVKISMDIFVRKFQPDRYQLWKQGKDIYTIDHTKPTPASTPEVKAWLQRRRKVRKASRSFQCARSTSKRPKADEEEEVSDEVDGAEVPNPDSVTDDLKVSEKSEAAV
DAX1 inh-2 – DAX1 (NR0B1) inhibitors on StAR promoter, primary screen, cell-based, luminescence, SF-1 (NR5A1), full-length DAX-1; HEK293T StAR-luciferase reporter, SF-1/DAX-1 repression relief; inhibition, % at 6.8 µM; 370,000 compounds, 1.1% hits; AID 652010, 2013;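 active = inhibition above the mean over all tested compounds plus 3 SD, cut at about 3.6% in these data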;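 also: 0% = DAX-1 cells with DMSO and 100% = cells lacking DAX-1 with DMSO; higher inhibition means more luminescence from relief of DAX-1 repression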
SMARCA2 conf – SMARCA2 (BRM) function activators, confirmation, cell-based, luminescence, triplicate; shares compounds with SMARCA2 act; 3,500 compounds, 30% hits; MG213 cells, MMTV-luciferase with dexamethasone, overnight; MG213 cells expressing E1A, Rb sequestered; DMSO wells 0%, reference activator 100%; activation, % at 9.1 µM;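 active = activation above its plate's cutoff, the mean activation of tested wells plus 3 SD, cut at about 7.9% in these data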
VP16 Luc act – GAL4-VP16 luciferase reporter activation, counter-screen for SMARCA2 (BRM) activator project, cell-based, pG5luc, luminescence, high throughput; activation, % at 9.1 µM; AID 686939, 2013; HEK293 GAL4-VP16 pG5luc reporter; scaled: DMSO wells 0%, SAHA wells 100%; 3,500 compounds, 41% hits; shares compounds with SMARCA2 act;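 active = activation above the solvent-only control well mean plus 3 SD, averaged across control plates, cut at about 5.2% in these data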
An asterisk follows results filed as active; ? = inconclusive; . = no result shown.

SMILES | SMARCA2 act | DAX1 inh-1 | NR2E3 ag-1 | NR2E3 ag-2 | GASC-1 inh | DAX1 inh-2 | SMARCA2 conf | VP16 Luc act
CN1C/C(=C/c2ccccc2[N+](=O)[O-])C(=O)/C(=C\c2ccccc2[N+](=O)[O-])C1 | 26.2* | -1.9 | . | -4.6 | . | -1.5 | -15.5 | 5.1*
O=C(O)c1ccc2c3n(nc2c1)-c1ccc(Cl)cc1CO3 | 3.7 | . | 2.9 | . | -2.1 | 0.0 | . | .
COc1ccc(NC(=O)c2cc(F)cc(F)c2)cc1Cl | 9.0* | 0.3 | -3.6 | -58.5 | -1.0 | 0.5 | 0.9 | 2.7
CCOC(=O)c1c(C)[nH]c(N=Nc2ccccc2Cl)c1C | -0.4 | 0.2 | 1.0 | -111.5 | 1.4 | 1.3 | . | .
CCOc1ccc(N(CC(=O)Nc2c(C)n(C)n(-c3ccccc3)c2=O)S(=O)(=O)c2cc(OC)ccc2OC)cc1 | -5.6 | . | . | . | . | -0.3 | . | .
CCN(C(=O)COC(=O)c1c(C)c(-c2ccccc2)nc2ccccc12)C1CCS(=O)(=O)C1 (stereo not drawn) | -1.9 | -2.2 | 6.3 | -32.5 | -3.1 | -0.6 | . | .
COc1ccc(-n2nc(C)cc2N)cc1 | -1.4 | -0.7 | 4.4 | -0.2 | 3.2 | -0.8 | . | .
COc1ccc(N=Nc2ccc(O)c3ncccc23)cc1 | 4.7 | 0.7 | 0.6 | -19.5 | -1.7 | -0.4 | . | .
Cc1nc2ccc(Cl)cc2nc(C)/c1=N\O | 8.1* | 5.3* | -0.7 | -167.2 | -0.7 | 1.9 | 9.7* | 8.7*
CCn1nc(C)c(CNC(=O)Nc2ccc3c(c2)OCO3)c1C | 9.3* | 0.9 | 5.5 | -60.6 | -25.8 | 2.3 | 0.8 | 3.4
Cc1ccc(/C=C/c2nnc(-c3cccc(C)c3)o2)cc1 | 9.3* | 1.6 | 0.7 | -26.5 | 14.7 | 1.8 | 1.9 | 1.3
C=CCN(CC#Cc1ccccc1)CC=C | 0.3 | . | . | . | . | 0.9 | . | .
CCN(CC)CCn1nc2c3c(cccc3c1=O)-c1ccccc1-2 | 34.8* | -2.3 | 0.0 | -42.8 | 0.5 | -2.9 | 72.3* | 3.8
O=C(CCc1ccccc1)N[C@H]1[C@H](OC(=O)c2ccc3ccccc3n2)CCC[C@@]12C(=O)N(Cc1ccccc1)c1ccccc12 | -2.5 | . | . | . | . | -0.2 | . | .
O=C(c1ccccc1)n1c(=S)nc2ccccn21 | 6.2 | 3.5 | -0.5 | -160.2 | 0.6 | 3.4 | . | .
CCN(CC)c1ccc(/C=N/Nc2nc(C)cc(C)n2)cc1 | 8.1* | . | -9.9 | -50.0 | 1.9 | -0.4 | -4.2 | 1.3
O=C(Cc1ccccc1Cl)Nc1cc(S(=O)(=O)N2CCOCC2)ccc1N1CCOCC1 | 8.0* | -0.5 | 1.4 | -16.1 | . | 0.4 | 4.5 | 0.4
CC(C)N1C(=O)S/C(=C\c2ccc(-c3ccc(Cl)c(C(=O)O)c3)o2)C1=O | 14.6* | 1.2 | 2.0 | -168.8 | 5.6 | 0.7 | 12.4* | 12.7*
c1ccc(COc2ccc(OCCCN3CCCC3)cc2)cc1 | 8.7* | -0.1 | -2.0 | -90.8 | 3.5 | 4.4* | 7.4 | 9.8*
CCCCCCn1cc(CN2CC(N3CCN(C)CC3)CS2(=O)=O)nn1 (stereo not drawn) | 0.4 | . | . | 0.9 | . | 2.5 | . | .
NNC(=O)CCC(=O)Nc1ccccc1 | 2.0 | -0.6 | 0.9 | 18.1 | -16.3 | 0.2 | . | .
CC(=O)N1CCc2cc(S(=O)(=O)NC3CCN(C(=O)CCl)CC3)ccc21 | 5.0 | . | . | . | . | -3.4 | . | .
O=C(NCc1nnc2c(C(F)(F)F)cc(Cl)cn12)c1cccnc1 | 9.5* | -0.2 | 3.7 | -30.1 | 1.7 | 0.0 | -3.8 | 2.2
CCOc1ccc(N(CC(=O)N2CCCCCC2)S(=O)(=O)c2ccc(C)cc2)cc1 | -0.5 | 1.8 | 0.0 | 11.9 | -33.9 | -2.6 | . | .
CC(NCc1ccco1)C(=O)N1CCN(c2cccc(C(F)(F)F)c2)CC1 (stereo not drawn) | -2.2 | . | . | . | . | -1.6 | . | .
SMILES | SMARCA2 act | DAX1 inh-1 | NR2E3 ag-1 | NR2E3 ag-2 | GASC-1 inh | DAX1 inh-2 | SMARCA2 conf | VP16 Luc act
CCOC(=O)c1csc(NC(=O)C2CCCN(S(=O)(=O)c3ccc(C)cc3)C2)n1 (stereo not drawn) | -6.5 | . | . | . | . | -3.3 | . | .
O=S(=O)(Nc1nc2ccccc2nc1N1CCc2ccccc2C1)c1ccc(Cl)cc1 | 9.0* | 0.3 | 5.6 | -137.3 | 5.3 | 4.3* | -2.3 | 4.4
CC(C)(C)OC(=O)N1CCC(CNC(=O)c2ccccc2)CC1 | 8.8* | . | -1.1 | -0.8 | -9.9 | -0.4 | -0.8 | 1.5
CSc1nc2c([nH]1)c(=S)n(C)c(=O)n2C | 8.4* | -2.3 | . | 33.4 | . | 0.0 | 9.0* | 0.6
CCOC(=O)c1sc(NC(=O)Cc2ccc(F)cc2)nc1C | 8.4* | 1.1 | -0.7 | 10.7 | -3.3 | 0.1 | 3.6 | 3.6
COc1ccc(C(=O)OCCCN(C)C2CN(Cc3cn(Cc4cccc(F)c4)nn3)S(=O)(=O)C2)cc1OC (stereo not drawn) | -0.1 | . | . | . | . | -1.2 | . | .
CC(C)CN(C)C(=O)CCc1nnc(Cc2cccc(C(F)(F)F)c2)o1 | 8.4* | 2.7 | 4.0 | -66.5 | 21.4 | 2.2 | 6.1 | 5.2*
C(=C\c1nc(N2CCCCCC2)c2ccccc2n1)/c1ccccc1 | 9.3* | -1.1 | -2.4 | -14.7 | 1.2 | 0.1 | 2.3 | 3.3
CCCCCCCCN1C(=O)[C@@H](CC(=O)NCCc2ccccc2OC)C[C@@]2(C(=O)OC)C1=C[C@H](C(C)C)O[C@@H]2C1CC1 | -2.3 | . | . | . | . | -1.7 | . | .
Cc1cnc(NC(=O)CN2C(=O)C3CC=CCC3C2=O)s1 (stereo not drawn) | 0.2 | 3.7 | -2.3 | 15.1 | -7.9 | 0.5 | . | .
CCCCC(=O)N(C)c1c(C)nc2ccc(C(=O)NCCOc3ccc(OC)cc3)cn12 | -2.1 | . | . | -10.5 | . | -0.8 | . | .

Screening results as filed in PubChem.
